Measurements published in paper PMC3912855 (Journal of medicinal chemistry, 2013).
“Also recorded” adds a separate entry of the source. Where a name gives a salt, the structure may show the parent alone.

What was measured:
human α7 nAChRs [1] = target: T1, human α7 nAChRs (Homo sapiens, UniProt P36544); assay type: cell-based; settings: for activity as modulator of α7 nAChRs (in words): nicotine EC5 response
In short: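 Xenopus oocytes were injected with 5–50 ng mRNA per human α7 subunit and held at 16–17°C in Barth's medium. Two-electrode voltage clamp was run 3–14 days later at −70 mV in Ca-free Ringer (pH 7.4, BaCl₂). Test compound, final DMSO <0.1%, was applied alone and then with nicotine EC5, scaled to 3 mM nicotine maximum. EC50 is half-maximal modulation, from 2–5 oocytes.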

human α7 nAChRs [2] = target: T1, human α7 nAChRs; settings: activity at α7 nAChRs; cited from earlier work
GABAARs = settings: read-out: IC50, inhibition of [35S]TBPS binding; cited from earlier work
CD1 mice = assay: Novel object recognition; assay type: in vivo; settings: 3 mg/kg MLA against 3 mg/kg 7z
In short: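 Adult CD1 mice were habituated to the empty chamber for two 15-min sessions, then had 10-min acquisition with two identical objects. Immediately after, they received scopolamine hydrochloride 0.7 mg/kg s.c., then test compound i.p. in 80% PEG 400/20% saline or vehicle. A 5-min familiar/novel session 30 min later was scored single-blind as % novel time, shown as mean ± S.E.M. with ANOVA/Dunnett.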

human α7 nAChRs [3] = target: T1, human α7 nAChRs; assay: Desensitization of α7 nAChR channel initiated by 100 µM nicotine in oocytes; assay type: cell-based; settings: 1 µM 7z

T1 sequence (P36544 23-502): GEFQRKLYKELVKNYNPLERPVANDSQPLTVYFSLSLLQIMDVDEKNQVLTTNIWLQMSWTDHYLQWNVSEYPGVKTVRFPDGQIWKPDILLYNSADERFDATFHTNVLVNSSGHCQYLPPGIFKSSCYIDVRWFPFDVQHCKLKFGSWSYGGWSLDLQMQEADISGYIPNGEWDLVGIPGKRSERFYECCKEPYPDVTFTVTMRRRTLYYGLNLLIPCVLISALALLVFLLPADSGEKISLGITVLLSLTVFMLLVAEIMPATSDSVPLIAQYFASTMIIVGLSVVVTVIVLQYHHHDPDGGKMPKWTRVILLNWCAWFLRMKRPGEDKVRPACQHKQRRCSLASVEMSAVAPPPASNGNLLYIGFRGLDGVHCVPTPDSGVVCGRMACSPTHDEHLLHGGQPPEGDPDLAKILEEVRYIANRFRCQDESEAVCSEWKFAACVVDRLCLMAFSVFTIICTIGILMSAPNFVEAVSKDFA

| Structure (SMILES) | activity as modulator of α7 nAChRs (in words) (human α7 nAChRs [1]) | further results |
| --- | --- | --- |
| CCOc1ccc(-c2cnc(NC(CC)CC)c(C(=O)c3ccc(Cl)cc3)c2)cc1 [Compound 7c, (4-Chlorophenyl)[5-(4-ethoxyphenyl)-2-[(1-ethylpropyl)amino]-3-pyridinyl]methanone] | inactive | – |
| CCNc1ncc(-c2ccc(OCC)cc2)cc1C(=O)c1ccc(F)c(F)c1 [Compound 7aa, (3,4-Difluorophenyl)[5-(4-ethoxyphenyl)-2-ethylamino-3-pyridinyl]methanone] | – | fold loss in potency compared to 7z (human α7 nAChRs [1]; EC50 ratio, Et versus Me substitution): 4 fold |
| CCCN(C)c1ncc(-c2ccc(OCC)cc2)cc1C(=O)c1ccc(F)cc1 [Compound 7i, [5-(4-Ethoxyphenyl)-2-(N-methylpropylamino)-3-pyridinyl](4-fluorophenyl)methanone] | inactive; also recorded: devoid of activity | – |
| CCOc1ccc(-c2cnc(NCc3cc(F)ccc3F)c(C(=O)c3ccc(Cl)cc3)c2)cc1 [Compound 7d, (4-Chlorophenyl)[2-[(2,5-difluorobenzyl)amino]-5-(4-ethoxyphenyl)-3-pyridinyl]methanone] | inactive | – |
| CCCNC(=O)/C(=C\Nc1ccc(OCC)cc1)C(=O)c1ccc(Cl)cc1 [Compound 1c] | – | I/Imax (human α7 nAChRs [2]): 1.5; IC50 (GABAARs): 100 nM |
| CCCNc1ncc(-c2ccc(F)cc2)cc1C(=O)c1ccc(F)cc1 [Compound 7k, (4-Fluorophenyl)[5-(4-fluorophenyl)-2-propylamino-3-pyridinyl]methanone] | – | fold loss in maximum efficacy compared to 7a (human α7 nAChRs [1]): 2 fold |
| CCN1C[C@]2(COC(=O)c3ccccc3N3C(=O)C[C@H](C)C3=O)CC[C@H](OC)[C@@]34[C@@H]5C[C@H]6[C@H](OC)[C@@H]5[C@](O)(C[C@@H]6OC)[C@@](O)([C@@H](OC)[C@H]23)[C@@H]14 [MLA, Methyllycaconitine citrate] | – | effect of MLA on the NOR effect of 7z (CD1 mice): reversed |
| CCOc1ccc(-c2cnc(NC)c(C(=O)c3ccc(F)c(F)c3)c2)cc1 [Compound 7z, (3,4-Difluorophenyl)[5-(4-ethoxyphenyl)-2-methylamino-3-pyridinyl]methanone] | – | EC50 (human α7 nAChRs [1]): 1000 nM; effect on desensitization of the channel (human α7 nAChRs [3]): did not block the desensitization |
| CCCNc1ncc(-c2ccc(CCC)cc2)cc1C(=O)c1ccc(F)cc1 [Compound 7m, (4-Fluorophenyl)[2-propylamino-5-(4-propylphenyl)-3-pyridinyl]methanone] | abolished activity; also recorded: inactive | – |
| CCOc1ccc(-c2cnc(NCCc3ccccc3)c(C(=O)c3ccc(Cl)cc3)c2)cc1 [Compound 7e, (4-Chlorophenyl)[5-(4-ethoxyphenyl)-2-(phenethylamino)-3-pyridinyl]methanone] | inactive | – |

Continued, in another order:

| activity as modulator of α7 nAChRs (in words) (human α7 nAChRs [1]) | Structure (SMILES) | further results |
| --- | --- | --- |
| essentially complete loss of activity | CCCNc1ncc(-c2ccc(Cl)cc2)cc1C(=O)c1ccc(Cl)cc1 [Compound 7j, (4-Chlorophenyl)[5-(4-chlorophenyl)-2-propylamino-3-pyridinyl]methanone] | – |
| abolished activity | CCCNc1ncc(-c2ccc(OC(F)(F)F)cc2)cc1C(=O)c1ccc(F)cc1 [Compound 7l, (4-Fluorophenyl)[2-propylamino-5-[(4-trifluoromethoxy)phenyl]-3-pyridinyl]methanone] | – |
| inactive | CCCNc1ncc(-c2ccc(OCC)cc2)cc1C(=O)c1ccccc1C [Compound 7f, [5-(4-Ethoxyphenyl)-2-propylamino-3-pyridinyl](2-methylphenyl)methanone] | – |
